Results on four molecules are retold here after ChEMBL document CHEMBL1155278, “3,4-Diaryl-isoxazoles and -imidazoles as potent dual inhibitors of p38alpha mitogen activated protein kinase and casein kinase 1delta” (J Med Chem, 2009).

The target of experiment [1] is Aurora kinase B (Homo sapiens) (UniProt Q96GD4). Put plainly: Inhibition of Aurora B assessed as residual activity at 10 uM by Cherenkov counting relative to control in presence of 20 uM ATP. The procedure, abridged:
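Single-point profiling at 10 µM in a panel of 78 protein kinases. Kinase activity is expressed as a percentage relative to control assays without compound.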

For experiment [2], the target named is Protein kinase C alpha type (Homo sapiens) (UniProt P17252). Put plainly: Inhibition of PKCalpha assessed as residual activity at 10 uM by Cherenkov counting relative to control in presence of 20 uM ATP. In outline: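 Single-concentration profiling at 10 μM in a 78-kinase panel. Kinase activity is expressed as a percentage of control assays run without compound.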

In experiment [3] the target is MAP/microtubule affinity-regulating kinase 3 (Homo sapiens) (UniProt P27448). Put plainly: Inhibition of MARK3 assessed as residual activity at 10 uM by Cherenkov counting relative to control in presence of 5 uM ATP.
Experiment [4] concerns the target Mitogen-activated protein kinase 10 (Homo sapiens) (UniProt P53779). Put plainly: Inhibition of JNK3 at 10 uM by Cherenkov counting in presence of 20 uM ATP.
Experiment [5] deals with Mitogen-activated protein kinase 9 (Homo sapiens) (UniProt P45984). Put plainly: Inhibition of JNK2 at 10 uM by Cherenkov counting in presence of 20 uM ATP.
In experiment [6] the target is T1, Casein kinase I isoform delta (Homo sapiens, UniProt P48730). Put plainly: Inhibition of CK1delta by Cherenkov counting in presence of 20 uM ATP.
Target sequence in this assay (P48730 whole entry, canonical isoform): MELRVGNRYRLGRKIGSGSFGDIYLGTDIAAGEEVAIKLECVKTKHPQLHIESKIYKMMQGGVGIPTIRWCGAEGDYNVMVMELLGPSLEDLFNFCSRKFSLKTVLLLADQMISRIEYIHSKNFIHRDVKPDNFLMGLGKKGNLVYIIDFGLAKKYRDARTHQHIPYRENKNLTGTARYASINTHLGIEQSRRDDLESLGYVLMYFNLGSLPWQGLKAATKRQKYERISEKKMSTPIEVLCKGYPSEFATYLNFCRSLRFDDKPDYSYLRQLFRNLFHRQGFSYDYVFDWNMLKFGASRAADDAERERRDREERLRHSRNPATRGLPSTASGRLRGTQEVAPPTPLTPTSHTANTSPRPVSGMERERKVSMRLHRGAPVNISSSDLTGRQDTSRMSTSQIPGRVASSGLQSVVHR
The target in experiment [7] is Serine/threonine-protein kinase 26 (Homo sapiens) (UniProt Q9P289). Put plainly: Inhibition of MST4 assessed as residual activity at 0.1 uM by Cherenkov counting relative to control in presence of 20 uM ATP. The procedure, abridged: (§1)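 Single-concentration selectivity screen at 0.1 μM against a panel of 76 protein kinases. Each kinase was run at an ATP level approximating its Km for ATP. Output is mean residual activity as % of the control assay without compound, n = 3 ± SD.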

The nature of experiment [8]: Cell cycle arrest in human AC1-M88 cells assessed as accumulation at subG1 phase at 0.26 uM after 48 hrs by propidium iodide staining-based FACS analysis. The class given is functional. Background: Flow cytometry measures light scatter and fluorescence of single cells or particles in a stream.
In experiment [9] the target is T1, Casein kinase I isoform delta. Put plainly: Inhibition of recombinant CK1delta kinase domain at 10 nM by ATP competitive binding assay.
Target sequence in this assay (P48730 whole entry, looked up, canonical isoform): as the sequence (P48730 whole entry, canonical isoform) above
Experiment [10] in a line: Cell cycle arrest in human AC1-M88 cells assessed as accumulation at G1 phase at 0.26 uM after 48 hrs by propidium iodide staining-based FACS analysis. Type of experiment: functional. The procedure, abridged:
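AC1-M88 cells (extravillous trophoblast fused with the Jeg-3 choriocarcinoma mutant AC1-1) were grown in DMEM/F-12 with 10% FCS at 37 °C in humidified 5% CO2. Cells were exposed to compound for 48 h alongside a DMSO control (0.004% final), then fixed and stained with propidium iodide. Cell cycle was read by flow cytometry with the Cycle Test Plus kit.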

Experiment [11] addresses Aurora kinase B (Homo sapiens) (UniProt Q96GD4). Put plainly: Inhibition of Aurora B assessed as residual activity at 0.1 uM by Cherenkov counting relative to control in presence of 20 uM ATP. The procedure, abridged: (§2)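 Single-concentration screen at 0.1 µM across a panel of 76 protein kinases. Each kinase was run at an ATP concentration approximating its ATP Km. Results are % mean residual activity versus control assays without compound (n = 3 ± SD).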

Experiment [12] addresses Mitogen-activated protein kinase 8 (Homo sapiens) (UniProt P45983). Put plainly: Inhibition of JNK1 assessed as residual activity at 0.1 uM by Cherenkov counting relative to control in presence of 20 uM ATP. In outline:
as §1

In experiment [13] the target is T2, Serine/threonine-protein kinase Nek2 (Homo sapiens) (UniProt P51955).
T2 sequence (whole entry): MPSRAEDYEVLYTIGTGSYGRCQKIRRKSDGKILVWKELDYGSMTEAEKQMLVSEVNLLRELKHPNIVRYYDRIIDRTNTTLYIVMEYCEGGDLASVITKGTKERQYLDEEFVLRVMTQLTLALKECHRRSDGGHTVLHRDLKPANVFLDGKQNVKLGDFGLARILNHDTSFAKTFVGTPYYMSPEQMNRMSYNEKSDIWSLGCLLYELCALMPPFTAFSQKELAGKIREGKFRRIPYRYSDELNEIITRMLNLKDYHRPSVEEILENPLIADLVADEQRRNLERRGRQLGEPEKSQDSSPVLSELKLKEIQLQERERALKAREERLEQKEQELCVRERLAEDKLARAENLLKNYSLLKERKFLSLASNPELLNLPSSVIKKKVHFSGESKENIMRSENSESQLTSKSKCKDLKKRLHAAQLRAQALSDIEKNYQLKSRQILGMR
Put plainly: Inhibition of NEK2a assessed as residual activity at 0.1 uM by Cherenkov counting relative to control in presence of 50 uM ATP. The procedure, abridged: as §1

Experiment [14] has as its target Serine/threonine-protein kinase pim-3 (Homo sapiens) (UniProt Q86V86). Put plainly: Inhibition of PIM3 assessed as residual activity at 0.1 uM by Cherenkov counting relative to control in presence of 20 uM ATP. The procedure, abridged: as §1
Experiment [15] has as its target Insulin-like growth factor 1 receptor (Homo sapiens) (UniProt P08069). Put plainly: Inhibition of IGF1R assessed as residual activity at 0.1 uM by Cherenkov counting relative to control in presence of 5 uM ATP. The procedure, abridged: as §2
Experiment [16] deals with Mitogen-activated protein kinase 11 (Homo sapiens) (UniProt Q15759). Put plainly: Inhibition of p38beta at 0.1 uM by Cherenkov counting. The procedure, abridged:
(§3)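 Single-concentration screen at 0.1 μM in a 76-kinase panel. ATP for each kinase was set near its Km for ATP. Residual activity is given as a percentage of control assays without compound, mean of n = 3 ± SD.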

Experiment [17] deals with MAP/microtubule affinity-regulating kinase 3 (Homo sapiens) (UniProt P27448). Put plainly: Inhibition of MARK3 assessed as residual activity at 0.1 uM by Cherenkov counting relative to control in presence of 5 uM ATP. The procedure, abridged:
as §1

Experiment [18] concerns the target Tyrosine-protein kinase Yes (Homo sapiens) (UniProt P07947). Put plainly: Inhibition of YES1 assessed as residual activity at 0.1 uM by Cherenkov counting relative to control in presence of 20 uM ATP. In outline:
as §3

A short description of experiment [19]: Cell cycle arrest in human AC1-M88 cells assessed as accumulation at G2 phase at 0.26 uM after 48 hrs by propidium iodide staining-based FACS analysis. Type of experiment: functional.
For experiment [20], the system named is Casein kinase I isoform delta (Rattus norvegicus), Q06486 [M82F]. Put plainly: Inhibition of GST-fused rat CK1delta M82F mutant at 10 nM by Cherenkov counting in presence of 20 uM ATP.
Experiment [21] deals with T1, Casein kinase I isoform delta. Put plainly: Inhibition of recombinant CK1delta kinase domain at 5 nM by ATP competitive binding assay.
Target sequence in this assay (P48730 whole entry, looked up, canonical isoform): as the sequence (P48730 whole entry, canonical isoform) above
Experiment [22] in a line: Cell cycle arrest in human AC1-M88 cells assessed as accumulation at S phase at 0.38 uM after 48 hrs by propidium iodide staining-based FACS analysis. The class given is functional.
Experiment [23] can be described thus: Cell cycle arrest in human AC1-M88 cells assessed as accumulation at subG1 phase at 0.38 uM after 48 hrs by propidium iodide staining-based FACS analysis. The class given is functional.
Experiment [24] concerns the target Casein kinase I isoform delta (Rattus norvegicus) (UniProt Q06486). Conditions: 5 nM.

Structures are written as SMILES. Calls of active or inactive are those of the source. The calls are words filed in the database; no cut-off is given here.

Aurora kinase B (Homo sapiens), sequence (Q96GD4 whole entry): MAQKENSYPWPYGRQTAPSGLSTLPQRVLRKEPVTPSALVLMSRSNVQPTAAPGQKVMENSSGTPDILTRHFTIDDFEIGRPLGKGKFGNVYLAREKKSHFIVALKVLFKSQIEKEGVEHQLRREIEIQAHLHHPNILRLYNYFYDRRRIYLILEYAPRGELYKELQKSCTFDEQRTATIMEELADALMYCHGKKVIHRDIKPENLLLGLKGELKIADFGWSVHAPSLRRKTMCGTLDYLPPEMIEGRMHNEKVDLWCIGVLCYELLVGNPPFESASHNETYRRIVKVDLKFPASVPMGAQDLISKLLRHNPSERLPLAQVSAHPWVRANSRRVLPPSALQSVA
MAP/microtubule affinity-regulating kinase 3 (Homo sapiens), sequence (P27448 whole entry, looked up): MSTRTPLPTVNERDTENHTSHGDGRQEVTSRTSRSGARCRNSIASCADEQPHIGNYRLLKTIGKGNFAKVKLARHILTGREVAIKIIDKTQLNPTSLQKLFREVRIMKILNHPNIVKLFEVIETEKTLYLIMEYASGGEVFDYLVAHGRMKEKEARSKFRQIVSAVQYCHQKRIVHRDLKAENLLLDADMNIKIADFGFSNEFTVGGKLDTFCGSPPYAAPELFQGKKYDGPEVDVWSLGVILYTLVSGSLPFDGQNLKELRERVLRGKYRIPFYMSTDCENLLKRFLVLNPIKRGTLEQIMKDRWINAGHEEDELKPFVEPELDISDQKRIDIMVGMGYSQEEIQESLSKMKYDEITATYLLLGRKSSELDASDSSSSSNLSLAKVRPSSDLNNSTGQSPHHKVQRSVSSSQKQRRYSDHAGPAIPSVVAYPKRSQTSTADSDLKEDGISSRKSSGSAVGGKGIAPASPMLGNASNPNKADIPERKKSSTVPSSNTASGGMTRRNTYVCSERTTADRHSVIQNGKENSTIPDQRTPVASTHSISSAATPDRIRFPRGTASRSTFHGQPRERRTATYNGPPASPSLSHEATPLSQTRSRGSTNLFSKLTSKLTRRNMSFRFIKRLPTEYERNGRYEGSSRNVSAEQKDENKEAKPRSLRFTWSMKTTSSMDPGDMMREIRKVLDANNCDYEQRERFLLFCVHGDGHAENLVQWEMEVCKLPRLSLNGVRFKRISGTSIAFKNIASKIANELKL
Serine/threonine-protein kinase 26 (Homo sapiens), sequence (Q9P289 2-416 limits assumed): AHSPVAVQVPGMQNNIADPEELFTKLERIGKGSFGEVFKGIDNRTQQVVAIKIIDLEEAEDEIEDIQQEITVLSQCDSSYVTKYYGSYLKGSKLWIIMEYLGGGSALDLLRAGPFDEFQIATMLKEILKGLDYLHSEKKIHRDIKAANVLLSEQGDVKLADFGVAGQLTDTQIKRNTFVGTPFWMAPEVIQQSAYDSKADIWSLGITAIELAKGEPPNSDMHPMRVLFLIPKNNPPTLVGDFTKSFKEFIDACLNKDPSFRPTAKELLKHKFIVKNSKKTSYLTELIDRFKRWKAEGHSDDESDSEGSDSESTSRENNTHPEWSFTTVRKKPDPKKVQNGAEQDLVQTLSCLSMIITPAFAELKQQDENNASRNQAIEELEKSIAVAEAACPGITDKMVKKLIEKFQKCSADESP
Tyrosine-protein kinase Yes (Homo sapiens), sequence (P07947 2-543 limits assumed): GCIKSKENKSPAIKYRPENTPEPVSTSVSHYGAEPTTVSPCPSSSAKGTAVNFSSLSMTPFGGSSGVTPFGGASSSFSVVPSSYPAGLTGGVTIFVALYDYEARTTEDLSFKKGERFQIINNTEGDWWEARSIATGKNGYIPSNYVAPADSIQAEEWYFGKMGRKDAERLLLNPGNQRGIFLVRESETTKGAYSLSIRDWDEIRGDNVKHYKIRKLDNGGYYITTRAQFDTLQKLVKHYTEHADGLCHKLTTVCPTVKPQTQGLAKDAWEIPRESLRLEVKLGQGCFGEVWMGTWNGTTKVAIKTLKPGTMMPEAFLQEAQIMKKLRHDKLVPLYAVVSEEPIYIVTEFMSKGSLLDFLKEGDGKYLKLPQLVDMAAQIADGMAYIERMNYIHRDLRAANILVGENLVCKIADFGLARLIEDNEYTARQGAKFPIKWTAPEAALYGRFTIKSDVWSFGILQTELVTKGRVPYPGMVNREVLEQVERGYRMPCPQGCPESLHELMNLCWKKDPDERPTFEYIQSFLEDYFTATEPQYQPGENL
Mitogen-activated protein kinase 11 (Homo sapiens), sequence (Q15759 whole entry): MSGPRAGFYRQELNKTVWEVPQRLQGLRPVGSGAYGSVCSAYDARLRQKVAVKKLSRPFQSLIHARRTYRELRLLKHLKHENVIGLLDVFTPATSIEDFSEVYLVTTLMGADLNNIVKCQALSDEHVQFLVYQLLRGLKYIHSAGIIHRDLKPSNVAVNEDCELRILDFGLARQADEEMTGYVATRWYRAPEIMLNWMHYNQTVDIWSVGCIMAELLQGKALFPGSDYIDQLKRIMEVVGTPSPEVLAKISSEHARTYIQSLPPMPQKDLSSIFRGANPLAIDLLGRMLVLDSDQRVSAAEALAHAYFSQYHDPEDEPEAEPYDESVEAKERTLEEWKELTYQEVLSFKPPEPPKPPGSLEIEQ
Mitogen-activated protein kinase 8 (Homo sapiens), sequence (P45983 whole entry): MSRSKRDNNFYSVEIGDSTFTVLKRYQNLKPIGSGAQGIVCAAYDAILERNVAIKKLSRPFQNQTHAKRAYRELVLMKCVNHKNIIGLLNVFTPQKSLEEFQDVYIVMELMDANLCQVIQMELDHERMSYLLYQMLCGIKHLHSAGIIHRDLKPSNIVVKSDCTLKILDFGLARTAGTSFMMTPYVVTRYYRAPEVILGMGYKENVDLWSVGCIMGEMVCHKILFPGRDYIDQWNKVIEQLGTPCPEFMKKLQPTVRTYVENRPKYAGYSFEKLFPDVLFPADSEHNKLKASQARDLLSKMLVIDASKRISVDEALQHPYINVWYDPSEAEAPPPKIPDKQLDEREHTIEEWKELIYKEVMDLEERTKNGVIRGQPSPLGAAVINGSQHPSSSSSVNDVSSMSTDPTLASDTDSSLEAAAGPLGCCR

Turning to `CC(C)c1noc(-c2ccc(F)cc2)c1-c1ccncc1`, the Activity in experiment [1] is 22%; in [2], 104%; in experiment [3] it was 92%.

The inhibition is the change of the read-out against control, counted positive when it falls. The term IC50 denotes the concentration that gives 50% inhibition. As for `CC(C)c1onc(-c2ccc(F)cc2)c1-c1ccncc1`, the results for the Activity in [1], in experiment [2] and in experiment [3] were 101%, 95% and 95%, respectively. For the same molecule, the inhibition in experiment [4] stood at 72%; in experiment [5], 87%. Also, the IC50 in [6] amounted to 230 nM.

With `COc1ccc(/C=C/C(=O)Nc2cc(-c3[nH]c([S+](C)[O-])nc3-c3ccc(F)cc3)ccn2)c(OC)c1` (stereo unspecified), the Activity amounted to 86% in experiment [7]; 77.1% in experiment [8]; 12% in experiment [10]; 93% in experiment [11]; 53% in [12]; 92% in experiment [13]. Moreover, the Activity in experiment [14] was found to be 90%; in experiment [15] it was 107%; in experiment [17] it was 89%; in experiment [18], 14%; in [19] it was 5.32%. Further, the inhibition in experiment [9] is 10%; in experiment [16], 54%. Also, the inhibition result in experiment [20] is “inactive”.

`COc1ccc(/C=C/C(=O)Nc2cc(-c3[nH]c(SC)nc3-c3ccc(F)cc3)ccn2)c(OC)c1`: the inhibition in [21] was 18%; in [16] it was 83%. Besides, the Activity was 90% in experiment [7]; 2.41% in experiment [22]; 87.1% in experiment [23]; 93% in experiment [11]; 90% in experiment [12]; 91% in experiment [13]. The Activity in experiment [14] came to 81%; in experiment [15], 87%; in [17] it was 87%; in experiment [18], 24%. In [24], the inhibition result is “Active”.
